Sampled rows, rich in hits. Any-hit rate of the full collection: about 3.1%.
Tb hexokinase: Trypanosoma brucei hexokinase 1 inhibitors, primary screen, biochemical, G6PDH-coupled NADH absorbance, MLSCN library; 220,000 compounds, 0.11% hits; inhibition, % at 10 µM; recombinant TbHK1, G6PDH-coupled NADH A340; hexokinase 1 [Trypanosoma brucei]; AID 1430, 2008;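 active means inhibition of 50% or more in the single-dose primary screen; inactive means inhibition below 50%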
HSF1 activator: HSF-1 activators, primary screen, NIH3T3-HGL cells, MG132 stress, luminescence, single point; NIH3T3-HGL HSF-1 luciferase reporter, 8 h; 100% = twice DMSO control signal; activation, % at 9 µM; 300,000 compounds, 1.7% hits;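 active means mean replicate activation of at least 50% with a set share of replicates each reaching 50%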
HSP90 refold inh: HSP90 inhibitors, primary screen, cell lysate, luminescence; Heat shock protein HSP 90 (rabbit reticulocyte lysate; luciferase refolding); Rabbit reticulocyte lysate, luciferase refolding luminescence, 3 h; inhibition, % at 5.6 µM; 290,000 compounds, 0.91% hits; AID 1789, 2009;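 active means inhibition above the screen-wide mean plus 3 SD, computed separately per campaign, cut at about 16% in these data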;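 further: inhibitors lower the luminescence because luciferase stays unfolded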
Hsp70 act: Hsp70 transcriptional activators, primary screen, cell-based, HeLa, Hsp70 promoter luciferase, luminescence, 10 µM. 200,000 compounds, 0.04% hits. HeLa Hsp70 promoter luciferase reporter; scaled: vehicle 0, proteasome-inhibitor control 100%. AID 1203, 2008. activation, % at 10 µM;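 active means activation above the mean across all tested compounds plus 3 SD, cutoff set per campaign, cut at about 5.5% in these data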
HKDC1 inhibitor: HKDC1 hexokinase inhibitors, primary screen, biochemical, fluorescence, uHTS; Q2TB90; recombinant HKDC1, G6PDH/diaphorase resazurin coupled fluorescence; inhibition, % at 20 µM; 340,000 compounds, 0.16% hits;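 active means inhibition above about 35% when tested at 20 µM, limit read from the data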
Target sequence (Q2TB90 whole entry, looked up): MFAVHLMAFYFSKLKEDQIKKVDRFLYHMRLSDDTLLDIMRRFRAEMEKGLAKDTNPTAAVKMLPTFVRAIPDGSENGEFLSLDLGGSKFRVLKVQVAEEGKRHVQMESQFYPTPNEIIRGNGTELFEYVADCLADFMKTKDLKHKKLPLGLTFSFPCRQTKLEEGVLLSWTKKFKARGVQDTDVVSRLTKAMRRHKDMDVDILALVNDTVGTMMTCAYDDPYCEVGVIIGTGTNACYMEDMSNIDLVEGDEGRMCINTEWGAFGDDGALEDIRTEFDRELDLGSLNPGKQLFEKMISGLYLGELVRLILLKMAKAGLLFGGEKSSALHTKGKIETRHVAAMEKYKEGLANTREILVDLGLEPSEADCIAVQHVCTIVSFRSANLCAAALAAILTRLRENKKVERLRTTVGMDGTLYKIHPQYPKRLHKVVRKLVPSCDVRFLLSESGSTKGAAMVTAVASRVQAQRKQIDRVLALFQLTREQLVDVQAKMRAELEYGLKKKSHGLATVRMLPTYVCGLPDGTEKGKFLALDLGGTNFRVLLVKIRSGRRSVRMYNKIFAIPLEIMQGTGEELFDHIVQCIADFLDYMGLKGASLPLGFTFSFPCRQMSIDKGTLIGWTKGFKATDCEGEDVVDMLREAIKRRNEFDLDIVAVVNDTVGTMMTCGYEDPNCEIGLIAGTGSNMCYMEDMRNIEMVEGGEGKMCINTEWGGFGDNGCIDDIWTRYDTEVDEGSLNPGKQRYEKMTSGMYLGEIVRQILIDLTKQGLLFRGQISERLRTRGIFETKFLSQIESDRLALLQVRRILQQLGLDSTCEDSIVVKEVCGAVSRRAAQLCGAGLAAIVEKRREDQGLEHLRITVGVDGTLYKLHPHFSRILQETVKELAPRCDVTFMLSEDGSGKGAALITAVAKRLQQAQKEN
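Material – in-house recombinant HK5 (HKDC1) enzyme · Quantity – HKDC1 at 5 µg/mL · Buffer or medium – pH 8.0 Tris buffer with 10 mM MgCl2 · Reagent – glucose with 1 mM ATP · Dosing – single 20 µM dose · Times – reaction time 90 min, room temperature, protected from light · Technique – resorufin fluorescence at 613 nm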
HSF1 inh: HSF1 inhibitors in luciferase reporter cells, primary screen, cell-based, NIH3T3, luminescence. NIH3T3-HGL HSE-luciferase, MG132-induced, luminescence 8 h; active compounds read low. 300,000 compounds, 0.77% hits. activity change, negative = inhibition, % at 7.5 µM (by protocol);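 active means more than half of replicate wells show activity change below -50%, luminescence cut by over half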;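 further: luciferase reports HSF-1 transcriptional activity via heat shock element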
Large screens that a line does not name were inactive.

C[C@@H](NC(=O)c1[nH]cnc1C(=O)Nc1nccs1)c1ccccc1	none (no result: Tb hexokinase, HSF1 activator, HSP90 refold inh, Hsp70 act, HSF1 inh)
CCOc1ccc(NCc2nnc(SCC(=O)Nc3cc(C)on3)n2-c2ccccc2OC)cc1	none
O=c1c2ccccc2nnn1CSc1ccccc1	HSF1 activator 85.7
O=C(NCc1ccccc1)c1cccc(COc2ccccc2Cl)c1	HSP90 refold inh 17
COc1ccc(/C=C2\CC/C(=C\c3ccc(OC)c(OC)c3)C2=O)cc1OC	HSF1 activator 63
COC(=O)Nc1sccc1C(=O)Nc1sccc1C(=O)OC	HSF1 inh -65.2
COc1ccc(C(=O)NC(=S)Nc2ccc(CN3CCOCC3)cc2)cc1Cl	none (no result: Tb hexokinase, Hsp70 act)
O=C(NC(=S)Nc1ccc2c(c1)OCCO2)c1cccc(Br)c1	none
Cc1cc(C(=O)NC(C)C2CCCO2)c(C)o1 (configuration not stated)	none (no result: Tb hexokinase, Hsp70 act)
Oc1ccc(-c2cn3c(n2)SCC3)cc1	none
O=C(Nc1ccc2c(c1)OCCO2)C1CCN(S(=O)(=O)Cc2ccccc2)CC1	none
Cc1cc(C(F)(F)F)c(C#N)c(SCC(=O)Nc2nc3ccccc3s2)n1	HSP90 refold inh 29.9, HSF1 inh -73.2
CCc1ccc(OCC(=O)O/N=C(\N)c2ccccn2)cc1	HSF1 activator 63.6 (no result: Hsp70 act)
COCC(C)NS(=O)(=O)c1ccc(C(=O)NCCCn2ccc3ccccc32)cc1 (configuration not stated)	none (no result: Tb hexokinase, Hsp70 act)
COc1ccc(NC(=O)CCCn2c(=O)oc3ccccc32)cc1Cl	HSF1 activator 62.3
CCc1sc(C(=O)Nc2ccc3c(c2)OCO3)cc1C	none (no result: Tb hexokinase, HSF1 activator, HSP90 refold inh, Hsp70 act, HSF1 inh)
CN(C)C(CNC(=O)c1ccc(NS(=O)(=O)c2ccc3[nH]c(=O)[nH]c3c2)cc1)c1ccccc1 (configuration not stated)	none (no result: Tb hexokinase, HSP90 refold inh, Hsp70 act)
O=C(CC1SC(N2CCOCC2)=NC1=O)Nc1ccc(Cl)c(C(F)(F)F)c1 (configuration not stated)	none (no result: Tb hexokinase, HSF1 activator, HSP90 refold inh, Hsp70 act, HSF1 inh)
COc1ccccc1-c1cc(C(F)(F)F)nc(S(=O)(=O)CCCC(=O)NC(C)C)n1	HSF1 activator 171.8
CCc1noc(C)c1C(=O)OC(C)C(=O)Nc1cc([N+](=O)[O-])ccc1OC (configuration not stated)	none (no result: Tb hexokinase, HSP90 refold inh, Hsp70 act)
CC(C)(C)NC(=O)C1CC(=O)OC12CCOC(C)(C)C2 (configuration not stated)	HSF1 inh -58
CCn1c(SCC(=O)c2ccc(Cl)cc2)nnc1-c1cccs1	none
COc1ccc(/C=C(/C(=O)c2cccs2)N2C=CC=CC2=C(C#N)C#N)cc1	HSF1 activator 177
O=C(N/N=C/c1sc2ccccc2c1O)c1ccccc1	HSF1 activator 270.4
N#Cc1ccc(S(=O)(=O)N2CCN(CC(=O)NCC3(N4CCOCC4)CCCCC3)CC2)cc1	none (no result: Tb hexokinase, HSF1 activator, HSP90 refold inh, Hsp70 act, HSF1 inh)
Cc1cc(C(=O)CSc2nc3ccccc3c(=O)[nH]2)c(C)n1CC1CCCO1 (configuration not stated)	HSF1 activator 58.8
CC(C)(C)[C@H]1C=C(C(=O)Nc2ccccc2)O[C@@H](OCCCCO)C1	HSF1 inh -61 (no result: Tb hexokinase, HSP90 refold inh, Hsp70 act)
C#CCOCCOCCOCCNc1nc(N2CCN(C(=O)CCCCCCCCCCNC(=O)[C@H](CCCCN)n3cc(C[C@@H](C)CC)nn3)CC2)nc(N2CCN(C(=O)CCCCCCCCCCNC(=O)[C@H](CCCCN)n3cc(C[C@@H](C)CC)nn3)CC2)n1	none (no result: Tb hexokinase, HSP90 refold inh, Hsp70 act)
COCCCNC(=O)c1ccc2nc(Cc3ccc(OC)cc3)oc2c1	none (no result: Tb hexokinase, Hsp70 act)
COc1ccc(S(=O)(=O)N2CCCCCC2)cc1C(=O)OCC(=O)NC(C)(C)C	HSF1 inh -67.5
CC(=O)C(=Cc1ccc(C(=O)O)cc1)C(C)=O	HSF1 activator inconclusive
CCCCOC(=O)c1ccc(NC(=O)c2ccoc2C)cc1	none
COc1ccc(N/C=C2\CCc3ccccc3C2=O)cc1	HSP90 refold inh 42
CCN(C(=O)COC(=O)c1c2c(nc3ccccc13)/C(=C/c1ccccc1)CC(C)C2)C1CCS(=O)(=O)C1 (configuration not stated)	HSF1 activator 83.9
CCC(CC)c1nnc(NC(=O)c2ccc3ccccc3n2)s1	HSF1 activator 52.9
CCOC(=O)c1c(NC(=O)CSc2nc3cc(Cl)ccc3c(=O)n2Cc2ccco2)sc(C(=O)N(C)C)c1C	HSF1 activator 146
CC(C)N(Cc1ccccc1)C(=O)COC(=O)/C=C/c1cnc2ccccc2n1	HSF1 activator 62.8
Cc1c(C(=O)N(Cc2ccncc2)CC2CCCO2)oc2c(F)cccc12 (configuration not stated)	HSF1 activator 53 (no result: Tb hexokinase, Hsp70 act)
CCOC(=O)N1CCN(C(=O)CN2C(=O)COc3ccc(S(=O)(=O)N4CCOCC4)cc32)CC1	HSF1 activator 58 (no result: Tb hexokinase, Hsp70 act)
CCCN1CCC(NC23CC4CC(CC(C4)C2)C3)CC1	none (no result: Tb hexokinase, Hsp70 act, HKDC1 inhibitor)
COc1ccc(C2=NN(C(=O)CN3CCCC3)C(c3ccc(OC)cc3)C2)cc1 (configuration not stated)	HSF1 activator 55 (no result: Hsp70 act)
O=[N+]([O-])c1ccc(CSc2nnc(SCc3ccc(Cl)cc3)s2)cc1	HSF1 activator 55.7
O=C(CS(=O)(=O)c1ccccc1)c1cc2ccccc2oc1=O	HSF1 activator 56.9 (no result: Tb hexokinase, Hsp70 act)
CC1(c2nnc(-c3cccc(Cl)c3)o2)CC(c2ccc(F)cc2)=NO1 (configuration not stated)	none (no result: Tb hexokinase, HSP90 refold inh, Hsp70 act)
O=C(O)c1cc(S(=O)(=O)N(Cc2ccccc2)c2ccccc2Cl)ccc1Cl	HSF1 inh -52 (no result: Tb hexokinase, Hsp70 act)
COc1ccc2oc(C(=O)N3CCN(C(c4ccccc4)c4ccccc4)CC3)c(C)c2c1	none (no result: Tb hexokinase, HSP90 refold inh, Hsp70 act)
S=c1[nH]nc(-c2cccc(Cl)c2)n1/N=C/c1ccc(-c2ccccc2Br)o1	none (no result: Hsp70 act)
Cc1ccc(C2=NCCn3c2c2ccc(C(F)(F)F)cc2[n+]3[O-])cc1	HSF1 inh -55.1 (no result: Tb hexokinase, HSP90 refold inh, Hsp70 act)
CCCCC(=O)N1CCN(c2nc3ccc(Cl)cc3s2)CC1	none (no result: Tb hexokinase, Hsp70 act)
COc1ccc2c(c1)CC/C(=C/c1ccccn1)C2=O	HSF1 activator 66 (no result: Tb hexokinase, Hsp70 act)
Cc1nnc(N2CCOCC2)c2nn(-c3ccccc3)c(C)c12	none
Cc1c(NC(=O)C(C)N2CC(C)OC(C)C2)c(=O)n(-c2ccccc2)n1C (configuration not stated)	HSF1 activator 60.4
COC(=O)c1c(C)[nH]c(C)c1-c1ccc(C)cc1	none
CCOC(=O)Cc1csc(NC(=O)Cc2cccs2)n1	none
CN1c2ccsc2/C(=N/Nc2ccc(F)cc2)CS1(=O)=O	none
CC1(C)SC2C(C(=O)O)N=C(Cc3ccccc3)N2C1C(=O)O (configuration not stated)	none (no result: Tb hexokinase, HSF1 activator, HSP90 refold inh, Hsp70 act, HSF1 inh)
O=C(NNc1nc2c(F)cc(F)cc2s1)C1COc2ccccc2O1 (configuration not stated)	none
O=C(Nc1cccs1)Nc1c(F)c(F)cc(F)c1F	HSF1 activator 59
Cc1ccc2oc(=O)c(/C=C(\O)C(C)(C)C)nc2c1	none
Cc1ccc(NC(=O)Cn2c(=O)cnc3ccccc32)cc1S(=O)(=O)N1CCOCC1	none (no result: Tb hexokinase, HSF1 activator, HSP90 refold inh, Hsp70 act, HSF1 inh)

From PubChem BioAssay
